Each block holds one compound with its values, some of them ahead of it.
Columns and labels:
[1] = tested on: SH-SY5Y cells; assay: MTT cell viability, compound alone; format: cell-based, human; conditions: SH-SY5Y, 24 h; for Viability C. Compound alone: 0.9 µM compound, mean±SEM
Summary of the method: (§1)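 Cells were SH-SY5Y grown in DMEM/F12 with 10% FBS at 37 °C and 5% CO₂, seeded at 5×10⁴ cells/well, and given fresh medium with 0.9 µM compound alone 24 h after plating. After 24 h, MTT (5 mg/mL stock) was added for 4 h, then isopropanol/0.04 mol/L HCl overnight. Read OD570 minus OD700, normalised to untreated and 100% death controls. Triplicate wells, three plates, mean±SEM, kept in the dark.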

[2] = Solubility check; format: physicochemical
[3] = MTT cell viability, compound alone; format: cell-based, human; conditions: human, SH-SY5Y neuroblastoma cells
Summary of the method: as §1

[4] = biological target: T1, Aβ (1–42) (Homo sapiens, UniProt P05067); assay: SDS-PAGE and western blotting of Aβ; format: biochemical; conditions: for Smear bands in SDS-PAGE: 30 µM compound, 24 h, 37 °C; for Effects on Aβ aggregation (in words): derivatives without hydroxy groups on the aromatic groups
Summary of the method: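 Aβ(1–42) monomerized in HFIP (1 mM, 37 °C, 1 h), diluted to 10 µM in PBS with 30 µM test compound (final; DMSO vehicle), incubated 24 h at 37 °C. Diluted to 2.25 µM in unheated SDS buffer, run on 10–20% gels, blotted to PVDF and probed with 6E10 then HRP anti-mouse, with chemiluminescence detection. Band intensities per range were read against marker. Means±SEM, ≥3 independent experiments, ANOVA/Dunnett vs DMSO.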

[5] = tested on: SH-SY5Y cells; assay: MTT cell viability, simultaneous treatment with Aβ aggregates and the compounds; format: cell-based, human; conditions: 24 h, 0.3 µM Aβ aggregates, 0.9 µM compound
Summary of the method: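 Aβ(1–42) was HFIP-pretreated, taken up at 5 mM in DMSO, diluted to 10 µM in PBS and aggregated 24 h at 37 °C. SH-SY5Y cells (5×10⁴/well, 24 h after plating) received 0.3 µM of these aggregates plus 0.9 µM compound together for 24 h. Read-out was MTT (4 h), OD570−OD700, as % of untreated and 100% death controls. Triplicate wells in ≥3 independent runs; ANOVA/Dunnett against DMSO vehicle.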

[6] = biological target: T1, Aβ (1–42); assay: Native gel electrophoresis of Aβ; format: biochemical; conditions: 30 µM compound, 24 h, 37 °C
Summary of the method: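 HFIP-pretreated Aβ(1–42) (5 mM DMSO stock) was diluted to 10 µM in PBS with 30 µM compound (1.5 mM DMSO stock) and held 24 h at 37 °C in the dark; DMSO served as vehicle. Samples were brought to 2.25 µM in native sample buffer, run on 5–20% gels at 100 V for 4 h at 4 °C and transferred to PVDF. Blots used 6E10 anti-Aβ (1:1000), HRP anti-mouse (1:20,000) and chemiluminescence.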

[7] = tested on: APP/PS1 mice; conditions: cited from earlier work
[8] = tested on: Aβ; conditions: cited from earlier work
[9] = biological target: Aβ aggregates (Homo sapiens, UniProt P05067); assay: Thioflavin T fluorescence competition assay; format: binding
[10] = tested on: amyloid plaques; conditions: transgenic mouse model of AD, injection via the tail vein; cited from earlier work
[11] = all ranges of 15–20, 20–37, 37–75, and 75–200 kDa

T1 sequence (P05067 672-713): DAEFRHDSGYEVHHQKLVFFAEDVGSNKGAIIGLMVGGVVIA
Aβ aggregates, sequence (P05067 672-713): as above

SMILES: COC(=O)COc1ccc(C=CC(=O)CC(=O)C=Cc2ccc(O)c(OC)c2)cc1OC [SY35, 1-[(4-Hydroxy-3-methoxy)phenyl]-7-[(3-methoxy-4-methoxycarbonylmethoxy)phenyl]-1,6-heptadiene-3,5-dione]
Viability C. Compound alone [1]: 93.7±2.9%

SMILES: COc1cc(/C=C/C(=O)CC(=O)/C=C/c2ccc(O)c(OC)c2)ccc1O [Cur, Curcumin, reference compound]
Solubility / precipitation ([2]; 30 µM in PBS with DMSO): no precipitation | Solubility / precipitation ([2]; 200 µM solution): clearly observed precipitates | viability at 24 h, 0.9 µM [3]: 97.5 ± 7.3%

SMILES: COc1cc(C=CC(=O)CC(=O)C=Cc2cc(C(F)(F)F)cc(C(F)(F)F)c2)ccc1O [SY4, 1-[(4-Hydroxy-3-methoxy)phenyl]-7-[3,5-bis(trifluoromethyl)phenyl]-1,6-heptadiene-3,5-dione]
Cell viability after simultaneous treatment vs vehicle control (in words) [5]: significant reduction in cell viability | Viability C. Compound alone [1]: 91.6±3.2%

SMILES: COC(=O)CCC(C(=O)C=Cc1ccc(O)c(OC)c1)C(=O)C=Cc1ccc(O)c(OC)c1 (stereo not drawn) [SY23, 1,7-Bis[(4-hydroxy-3-methoxy)phenyl]-4-methoxycarbonylethyl-1,6-heptadiene-3,5-dione]
Viability C. Compound alone [1]: 97.9±2.4%

SMILES: O=C(C=Cc1ccc(O)c(OC(F)(F)F)c1)C(CCOCCOCCOCCOC1CCCCO1)C(=O)C=Cc1ccc(O)c(OC(F)(F)F)c1 (stereo not drawn) [SY27, 1,7-Bis[(4-hydroxy-3-trifluoromethoxy)phenyl]-4-[11-(2-tetrahydropyranyloxy)-3,6,9-trioxaundec-1yl]-1,6-heptadiene-3,5-dione]
Viability C. Compound alone [1]: 98.5±5.3%

SMILES: COc1ccc(C=CC(=O)C(C)C(=O)C=Cc2ccc(OC)c(OC(F)(F)F)c2)cc1OC(F)(F)F (stereo not drawn) [SY18, 1,7-Bis[(4-methoxy-3-trifluoromethoxy)phenyl]-4-methyl-1,6-hexadiene-3,5-dione]
Cell viability after treatment with compound alone (in words) ([1]; 0.9 µM): significantly reduced cell viability | Viability C. Compound alone [1]: 69.5±7.7 % | Effects on Aβ aggregation (in words) [4]: no effects on Aβ aggregation

SMILES: COC(=O)CCC(C(=O)C=Cc1cc(F)c(O)c(F)c1)C(=O)C=Cc1cc(F)c(O)c(F)c1 (stereo not drawn) [SY16, 1,7-Bis[(4-hydroxy-3,5-difluoro)phenyl]-4-methoxycarbonylethyl-1,6-hexadiene-3,5-dione]
Viability C. Compound alone [1]: 94.1±2.8%

SMILES: CCC(C(=O)C=Cc1ccc(O)c(OC(F)(F)F)c1)C(=O)C=Cc1ccc(O)c(OC(F)(F)F)c1 (stereo not drawn) [SY41, 1,7-Bis[(4-hydroxy-3-trifluoromethoxy)phenyl]-4-ethyl-1,6-heptadiene-3,5-dione]
Viability C. Compound alone [1]: 93.4±5.9%

Now from value to compound, other results behind:

Densities of the bands of Aβ (1–42) vs vehicle control (in words) ([4]; only in the range of 15–20 kDa): significant increases
SMILES: COc1cc(C=CC(=O)CC(=O)C=Cc2ccc(O)c(OC(F)(F)F)c2)ccc1O [SY2, 1-[(4-Hydroxy-3-methoxy)phenyl]-7-[(4-hydroxy-3-trifluoromethoxy)phenyl]-1,6-heptadiene-3,5-dione]
Viability C. Compound alone [1]: 101.4±2.0%

Smear bands in native-PAGE [6]: Marked smear bands | Solubility / precipitation ([2]; 30 µM in PBS with DMSO): no precipitation | Smear bands in SDS-PAGE [4]: Marked smear bands | Densities of the bands of Aβ (1–42) vs vehicle control (in words) [4, 11]: significant increases | IC50 [9]: 440 nM
SMILES: COC(=O)CCC(C(=O)C=Cc1ccc(O)c(OC(F)(F)F)c1)C(=O)C=Cc1ccc(O)c(OC(F)(F)F)c1 (stereo not drawn) [SY5, 1,7-bis (4′-hydroxy-3′-trifluoromethoxyphenyl)-4-methoxycarbonylethyl-1,6-heptadiene-3,5-dione]
viability at 24 h, 0.9 µM [3]: 102 ± 3.6% | Amyloid deposition [7]: reduce amyloid deposition | Cognitive decline [7]: inhibit cognitive decline | Inhibition of Aβ aggregation ([8]; 30 µM, ref our previous study): significant inhibition of Aβ aggregation | Formation of higher molecular size Aβ aggregates ([8]; incubated with Aβ during the aggregation state in vitro): inhibit the formation of higher molecular size Aβ aggregates | Binding to amyloid plaques in brain [10]: bound to amyloid plaques | Blood–brain barrier penetration [10]: penetrated the blood–brain barrier

Effects on Aβ aggregation (in words) [4]: no effects on Aβ aggregation
SMILES: COCOc1ccc(C=CC(=O)C(CCC(=O)OC(C)(C)C)C(=O)C=Cc2ccc(OCOC)c(OC(F)(F)F)c2)cc1OC(F)(F)F (stereo not drawn) [SY22, 1,7-Bis[(4-methoxymethoxy-3-trifluoromethoxy)phenyl]-4-(1,1-dimethylethoxy)carbonylethyl-1,6-hexadiene-3,5-dione]
Viability C. Compound alone [1]: 95.8±3.6%

Effects on Aβ aggregation (in words) [4]: no effects on Aβ aggregation
SMILES: COc1ccc(C=CC(=O)CC(=O)C=Cc2ccc(OC)c(F)c2)cc1F [SY9, 1,7-Bis[(3-fluoro-4-methoxy)phenyl]-1,6-heptadiene-3,5-dione]
Viability C. Compound alone [1]: 94.2±2.5%

Densities of the bands of Aβ (1–42) vs vehicle control (in words) ([4]; only in the range of 20–37 kDa): significant increases
SMILES: COC(=O)CCC(C(=O)C=Cc1ccc(O)c(F)c1)C(=O)C=Cc1ccc(O)c(F)c1 (stereo not drawn) [SY38, 1,7-Bis[(4-hydroxy-3-fluoro)phenyl]-4-methoxycarbonylethyl-1,6-heptadiene-3,5-dione]
Viability C. Compound alone [1]: 91.6±3.9%

Densities of the bands of Aβ (1–42) vs vehicle control (in words) ([4]; only in the range of 20–37 kDa): significant increases
SMILES: COC(=O)CCC(C(=O)C=Cc1ccc(O)c(OC(F)(F)F)c1)C(=O)C=Cc1ccco1 (stereo not drawn) [SY37, 1-[(4-Hydroxy-3-trifluoromethoxy)phenyl]-7-(2-furyl)-4-methoxycarbonylethyl-1,6-heptadiene-3,5-dione]
Viability C. Compound alone [1]: 93.0±4.1%

Effects on Aβ aggregation (in words) [4]: no effects on Aβ aggregation
SMILES: COc1ccc(C=CC(=O)C(CCC(=O)OC(C)(C)C)C(=O)C=Cc2ccc(OC)c(F)c2)cc1F (stereo not drawn) [SY42, 1,7-Bis[(3-fluoro-4-methoxy)phenyl]-4-(1,1-dimethylethoxy)carbonylethyl-1,6-heptadiene-3,5-dione]
Viability C. Compound alone [1]: 88.6±6.3%

Smear bands in native-PAGE [6]: Marked smear bands | Solubility / precipitation ([2]; 30 µM in PBS with DMSO): no precipitation | Smear bands in SDS-PAGE [4]: Marked smear bands | Densities of the bands of Aβ (1–42) vs vehicle control (in words) [4, 11]: significant increases
SMILES: O=C(C=Cc1ccc(O)c(OC(F)(F)F)c1)C(CCOC1CCCCO1)C(=O)C=Cc1ccc(O)c(OC(F)(F)F)c1 (stereo not drawn) [SY33, 1,7-Bis[(4-hydroxy-3-trifluoromethoxy)phenyl]-4-(2-tetrahydropyranyloxy)ethyl-1,6-heptadiene-3,5-dione]
Viability C. Compound alone [1]: 97.8±4.2%
